# Calls of active or inactive are those of the source. No cut-off for these calls is given here.
# Species on record: Rattus norvegicus
# Experiment: Effective dose required for 40% inhibition of rat dermal reverse passive Arthus reaction (RPAR)
# Format: functional
# Method in brief: (§1)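 Fasted male rats received BSA intravenously and about 1 h later a challenge of rabbit anti-BSA given intradermally. Compound was dosed orally 30 min before the challenge. Rats were killed 4 h later and dermal lesion size was measured. ED40 with 95% confidence limits came from least-squares regression.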
row,Structure (SMILES),ED40 [µM/kg]
1,Cc1cc2nc(N(N)CCC#N)oc2cc1C,413
2,N#CCCN(NC=O)c1nc2ccccc2o1,142
3,CC(=O)NN(CCC#N)c1nc2ccccc2o1,402
4,N#CCCN(N)c1ncco1,360
5,Cc1cccc2oc(N(N)CCC#N)nc12,356
6,CSc1ccc2oc(N(N)CCC#N)nc2c1,399
7,N#CCCN(N)c1nc(-c2ccccc2)c(-c2ccccc2)o1,332
8,N#CCCSc1nc2ccccc2o1,1268
9,NN(CCCO)c1nc2ccccc2o1,576
10,CS(=O)(=O)CCN(N)c1nc2ccccc2o1,278
11,COCCN(N)c1nc2cc(C#N)ccc2o1,181
12,[2H]C([2H])(C#N)CN(N)c1nc2ccccc2o1,255
13,NN(CCN1CCOCC1)c1nc2ccccc2o1,825
14,N#CCCN(N)c1nc2cccc(Cl)c2o1,275
15,N#CCCN(N)c1nc2cc(C(F)(F)F)ccc2o1,26
16,N#CCCN(N)c1nc2cc3ccccc3cc2o1,306
17,CSc1cc(C(C)(C)C)cc2nc(N(N)CCC#N)oc12,801
18,NN(CCOc1ccc(F)cc1)c1nc2ccccc2o1,800
19,CCN(CC)CCN(N)c1nc2ccccc2o1,611
20,Cc1cc(N(N)CCC#N)c2ccccc2n1,177
21,N#CCCN(N)c1nc2cc(Cl)ccc2o1,177

row,Structure (SMILES),ED40 [µM/kg]
1,NN(CCc1ccccc1)c1nc2ccccc2o1,962
2,COc1ccc2oc(N(CCC#N)NC=O)nc2c1,200
3,Cc1nc(N(N)CCC#N)oc1C,519
4,C[C@]12CCC(=O)C=C1CC[C@@H]1[C@@H]2[C@@H](O)C[C@@]2(C)[C@H]1CC[C@]2(O)C(=O)CO [HYDROCORTISONE],33
5,N#CCCNc1nc2ccccc2o1,1302
6,CCNN(CCC#N)c1nc2ccccc2o1,196
7,CCOCCN(N)c1nc2cc(OC)ccc2o1,149
8,N#CCCN(N)C1=NS(=O)(=O)c2ccccc21,643
9,COC(=O)CCN(N)c1nc2ccccc2o1,1208
10,CCN(N)c1nc2ccccc2o1,254
11,NN(CCO)c1nc2ccccc2o1,1247
12,Cc1cc2oc(N(N)CCC#N)nc2cc1Cl,36
13,N#CCCN(N)c1nc(-c2ccccc2)co1,119
14,CNN(CCC#N)c1nc2ccccc2o1,250
15,Cc1ccc2oc(N(N)CCC#N)nc2c1,83
16,COCCN(N)c1nc2cc(Cl)ccc2o1,136
17,Cc1cc2oc(N(N)CCC#N)nc2c(C)c1C,139
18,C=NN(CCC#N)c1nc2ccccc2o1,845
19,C/C=N\N(CCC#N)c1nc2ccccc2o1,625
20,N#CCCN(N)c1nc2cc(C#N)ccc2o1,66
21,Cc1coc(N(N)CCC#N)n1,705

row,Structure (SMILES),ED40 [µM/kg]
1,Cn1c(N(N)CCC#N)nc2ccccc21,349
2,CSCCN(N)c1nc2ccccc2o1,913
3,C[S+]([O-])c1ccc2oc(N(N)CCC#N)nc2c1 (stereo not given),607
4,Cc1ccc2nc(N(N)CCC#N)oc2c1,216
5,N#CCCN(N)c1nc2ccccc2o1,84
6,NN(CC[S+]([O-])c1ccccc1)c1nc2ccccc2o1 (stereo not given),719
7,CC(C)(C)c1ccc2oc(N(N)CCC#N)nc2c1,345
8,N#CCCN(N)c1cnccn1,760
9,N#CCCN(N)c1ccc(-c2ccccc2)nn1,672
10,NN(CCc1ccccn1)c1nc2ccccc2o1,258
11,CCc1ccc2oc(N(N)CCC#N)nc2c1,330
12,Cc1cc(C)c2oc(N(N)CCC#N)nc2c1C,115
13,Cc1ccc2oc(N(CCC#N)NC=O)nc2c1,168
14,Cc1cc(C)c2oc(N(N)CCC#N)nc2c1,161
15,CC(CC#N)N(N)c1nc2ccccc2o1 (stereo not given),245
16,N#CCCN(N)C1Cc2ccccc2C1,565
17,N#CCCN(N)c1nccs1,390
18,Cc1cc(Cl)cc2nc(N(N)CCC#N)oc12,191
19,COc1ccc2nc(N(N)CCC#N)oc2c1,388
20,COc1ccc2oc(N(N)CCC#N)nc2c1,59
21,COC(=O)NN(CCC#N)c1nc2ccccc2o1,695

row,Structure (SMILES),ED40 [µM/kg]
1,N#CCCN(N)c1nc2ccccc2s1,128
2,CC(C#N)CN(N)c1nc2ccccc2o1 (stereo not given),210
3,Cc1cccc2nc(N(N)CCC#N)oc12,250
4,CCCN(N)c1nc2ccccc2o1,400
5,N#CCCN(NC=O)c1nc2cc(C(F)(F)F)ccc2o1,87
6,COCCN(N)c1nc2ccccc2o1,300
7,N#CCCN(N)c1nc2c(ccc3ccccc32)o1,346
8,NC(=O)CCN(N)c1nc2ccccc2o1,1009
9,COCCN(N)c1nc2cc(C)ccc2o1,127
10,N#CCCN(N)c1ncc(-c2ccccc2)cn1,121
11,NN(CCOc1ccccc1)c1nc2ccccc2o1,457
12,COc1cc2nc(N(N)CCC#N)oc2cc1OC,650
13,CS(=O)(=O)c1ccc2oc(N(N)CCC#N)nc2c1,407
14,COCCN(N)c1nc2cc(OC)ccc2o1,43
15,N#CCCN(N)c1nc2cc(F)ccc2o1,141
16,COCCN(N)c1nc2cc(C(F)(F)F)ccc2o1,47
17,N#CCCN(N)C1=Nc2ccccc2C1,265
18,C#CCCN(N)c1nc2ccccc2o1,348

# Species on record: Rattus norvegicus
# Experiment: Inhibition of pleural reverse passive Arthus reactions (exudate white blood cells (WBC))
# Format: functional
# Method in brief: (§2)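 Fasted male rats were given BSA intravenously, then about 1 h later rabbit anti-BSA intrapleurally. Oral dosing was 30 min before the challenge. After 4 h the rats were killed and pleural exudate fluid volume and white blood cell accumulation were determined. ED50 with 95% confidence limits came from least-squares regression.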
row,Structure (SMILES),ED50 [µmol/kg]
1,N#CCCN(N)c1nc2cc(C(F)(F)F)ccc2o1,92
2,C[C@]12CCC(=O)C=C1CC[C@@H]1[C@@H]2[C@@H](O)C[C@@]2(C)[C@H]1CC[C@]2(O)C(=O)CO [HYDROCORTISONE],50
3,Cc1ccc2oc(N(N)CCC#N)nc2c1,175
4,N#CCCN(N)c1nc2ccccc2o1,243
5,COc1ccc2oc(N(N)CCC#N)nc2c1,116

# Tested on: Rattus norvegicus
# Experiment: Inhibition of pleural reverse passive Arthus reactions (exudate white blood cells (WBC)); No significant inhibition at 56 umol/kg (Inactive)
# Format: functional, organism-based
# Method in brief: as §2
row,Structure (SMILES),ED50
1,COc1ccc2c(c1)c(CC(=O)O)c(C)n2C(=O)c1ccc(Cl)cc1 [INDOMETHACIN],inactive

# Tested on: Rattus norvegicus
# Experiment: In vivo inhibition of rat dermal passive revers arthus reaction following p.o. administration; Inactive.
# Format: functional, organism-based
row,Structure (SMILES),ED40
1,N#CCCC(N)c1nc2ccccc2o1 (stereo not given),inactive
2,CC(=O)N(CCC#N)c1nc2ccccc2o1,inactive
3,CS(=O)(=O)NN(CCC#N)c1nc2ccccc2o1,inactive
4,C/N=C(\S)NN(CCC#N)c1nc2ccccc2o1,inactive
5,N#CCCN(NC(N)=O)c1nc2ccccc2o1,inactive
6,N#CCCN(NC(=O)NC1CCCCC1)c1nc2ccccc2o1,inactive
7,CN(C)S(=O)(=O)n1c(N(N)CCC#N)nc2ccccc21,inactive
8,N#CCCN(N)c1nc2cc(-c3ccccc3)ccc2o1,inactive
9,N#CCCN(N)c1nc2cc(Oc3ccccc3)ccc2o1,inactive
10,NN(CCS(=O)(=O)c1ccccc1)c1nc2ccccc2o1,inactive
11,N#CCCN(C=O)c1nc2ccccc2o1,inactive
12,NN(CCC(=O)O)c1nc2ccccc2o1,inactive
13,N#CCCN(N)c1nc2cc(OCc3ccccc3)ccc2o1,inactive
14,COC(=O)N(CCC#N)c1nc2ccccc2o1,inactive
15,CNC(=O)NN(CCC#N)c1nc2ccccc2o1,inactive
16,NN(CCSc1ccccc1)c1nc2ccccc2o1,inactive
17,N#CCC(=O)N(N)c1nc2ccccc2o1,inactive
18,N#CCCN(N)c1nc2cc(C(=O)c3ccccc3)ccc2o1,inactive
19,CCOC(=O)c1ccc2oc(N(N)CCC#N)nc2c1,inactive
20,CC(C)S(=O)(=O)n1c(N(N)CCC#N)nc2ccccc21,inactive

# Tested on: Rattus norvegicus
# Experiment: Inhibition of pleural reverse passive Arthus reactions (RPAR) in rat (exudate volume); No significant inhibition at 56 umol/kg (Inactive)
# Format: functional, organism-based
# Method in brief: as §2
row,Structure (SMILES),ED50
1,COc1ccc2c(c1)c(CC(=O)O)c(C)n2C(=O)c1ccc(Cl)cc1 [INDOMETHACIN],inactive

# Tested on: Rattus norvegicus
# Experiment: Effective dose of compound for 40% inhibition of rat dermal reverse passive Arthus reaction (RPAR) on peroral administration; No significant inhibition at 56 umol/kg (Inactive)
# Format: functional, organism-based
# Method in brief: as §1
row,Structure (SMILES),ED40
1,COc1ccc2c(c1)c(CC(=O)O)c(C)n2C(=O)c1ccc(Cl)cc1 [INDOMETHACIN],inactive

# Species on record: Rattus norvegicus
# Experiment: Effect in rat pleural Carrageenan test (exudate white blood cells (WBC))
# Format: functional
row,Structure (SMILES),ED50 [µmol/kg]
1,C[C@]12CCC(=O)C=C1CC[C@@H]1[C@@H]2[C@@H](O)C[C@@]2(C)[C@H]1CC[C@]2(O)C(=O)CO [HYDROCORTISONE],9
2,N#CCCN(N)c1nc2ccccc2o1,171

# Species on record: Rattus norvegicus
# Experiment: Effect in rat pleural Carrageenan test (exudate volume)
# Format: functional
row,Structure (SMILES),ED50 [µmol/kg]
1,COc1ccc2c(c1)c(CC(=O)O)c(C)n2C(=O)c1ccc(Cl)cc1 [INDOMETHACIN],1.1
2,C[C@]12CCC(=O)C=C1CC[C@@H]1[C@@H]2[C@@H](O)C[C@@]2(C)[C@H]1CC[C@]2(O)C(=O)CO [HYDROCORTISONE],12
3,N#CCCN(N)c1nc2ccccc2o1,105

# Tested on: Rattus norvegicus
# Experiment: Effect in rat pleural Carrageenan test (exudate white blood cells (WBC)); No significant effect at 28 umol/kg (Not active)
# Format: functional, organism-based
row,Structure (SMILES),ED50
1,COc1ccc2c(c1)c(CC(=O)O)c(C)n2C(=O)c1ccc(Cl)cc1 [INDOMETHACIN],inactive

# Species on record: Rattus norvegicus
# Experiment: Inhibition of pleural reverse passive Arthus reactions (RPAR) in rat (exudate volume)
# Format: functional
# Method in brief: as §2
row,Structure (SMILES),ED50 [µmol/kg]
1,N#CCCN(N)c1nc2cc(C(F)(F)F)ccc2o1,70
2,C[C@]12CCC(=O)C=C1CC[C@@H]1[C@@H]2[C@@H](O)C[C@@]2(C)[C@H]1CC[C@]2(O)C(=O)CO [HYDROCORTISONE],38
3,Cc1ccc2oc(N(N)CCC#N)nc2c1,148
4,N#CCCN(N)c1nc2ccccc2o1,238
5,COc1ccc2oc(N(N)CCC#N)nc2c1,155
